# Measurements reported in ChEMBL document CHEMBL3272234, “Analgesic agents. 3. New bridged aminotetralins” (1976).
# Active and inactive are the calls of the source. The rule behind the calls is not given here.
# Tests used:
# [1] = species on record: Rattus norvegicus; assay: Analgesic activity in Charles River rat by tail flick test relative to morphine; type: functional
# Outline: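 Rats (groups of six or ten) dosed ip in aqueous solution or Tween-80 suspension, with doses as mg base/kg. Potency expressed relative to morphine, which was taken as unity. Some estimates were based on two doses.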
# [2] = system: Rattus norvegicus; assay: Analgesic activity in ip dosed Charles River rat by tail flick test; type: functional
# Outline: (§1)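 Dosed intraperitoneally as aqueous solutions or Tween-80 suspensions to groups of six or ten rats. Doses expressed as mg base/kg. Read-out recorded as the number of rats showing analgesia over the number tested at each dose.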
# [3] = system: Rattus norvegicus; assay: Analgesic activity in po dosed Charles River rat by tail flick test; type: functional
# Outline: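 Oral dosing of rats, with doses calculated as mg base/kg. Read-out recorded as the number of rats showing analgesia over the number tested.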
# [4] = system: Rattus norvegicus; assay: Analgesic activity in Charles River rat at 50 mg/kg, ip by tail flick test; type: functional, organism-based; design: dose 50 mg/kg; outline: as §1
# [5] = system: Rattus norvegicus; assay: Analgesic activity in Charles River rat at 25 mg/kg, ip by tail flick test; type: functional, organism-based; design: dose 25 mg/kg; outline: as §1
SMILES,Ratio [1],ED50 [2] [mg/kg],ED50 [3] [mg/kg],Activity [4],Activity [5]
COc1ccc2c(c1)[C@@]1(C)CCCCCC(C2)[C@@H]1[N+](C)(C)[O-].Cl,0.44,10,16.5,,
CC[C@@]12CC=CCC(Cc3ccc(OC)cc31)[C@@H]2NC.I,,25,,,
Br.C[C@@]12Cc3ccccc3CCC(Cc3ccc(O)cc31)C2N (some centres undefined),,25,,,
COc1ccc2c(c1)[C@@]1(C)CCCCCC(C2)[C@@H]1N.Cl,0.44,10,,,
CC[C@@]12CC=CCC(Cc3ccc(O)cc31)[C@@H]2N,2.53,1.75,6.25,,
CC[C@@]12CC=CCC(Cc3ccc(OC)cc31)[C@@H]2N(C)C.Cl,,50,,inactive,
COc1ccc2c(c1)[C@@]1(C)Cc3ccccc3CC(C2)C1N.Cl (some centres undefined),0.31,14.5,,,
Br.C[C@@]12Cc3ccccc3CC(Cc3ccc(O)cc31)C2N (some centres undefined),0.35,12.5,,,
CC(=O)Oc1ccc2c(c1)[C@@]1(C)CCCCC(C2)[C@@H]1N.Cl,0.44,10,40,,
CC[C@@]12Cc3ccccc3CC(Cc3ccc(OC)cc31)C2N.Cl (some centres undefined),,50,,,
COc1ccc2c(c1)[C@@]1(C)Cc3ccccc3CCC(C2)C1N.O=C(O)/C=C/C(=O)O (some centres undefined),,25,,,inactive
CN1CC[C@]23c4c5ccc(O)c4O[C@H]2[C@@H](O)C=C[C@H]3[C@H]1C5 [MORPHINE],1,,,,
CC[C@@]12CC=CCC(Cc3ccc(OC)cc31)[C@@H]2N.Cl,1.05,4.2,6.25,,
COc1ccc2c(c1)[C@@]1(C)CC=CCC(C2)[C@@H]1N(C)C.Cl,,50,,inactive,
C[C@@]12CC=CCC(Cc3ccc(O)cc31)[C@@H]2N.Cl,1.26,6.25,,,
Br.C[C@@]12CCCCC(Cc3ccc(O)cc31)[C@@H]2N,0.6,7.4,,,
C[C@@]12CCCCC(Cc3ccc(OC(=O)C4CC4)cc31)[C@@H]2N.Cl,0.81,5.5,16.5,,
CCC(=O)O[C@](Cc1ccccc1)(c1ccccc1)[C@H](C)CN(C)C [PROPOXYPHENE],,10.4,,,
COc1ccc2c(c1)[C@@]1(C)CC=CCC(C2)[C@@H]1N.Cl,0.27,16.5,6.25,,
